These results are taken from ChEMBL document CHEMBL4513216, “Probing the Open Global Health Chemical Diversity Library for Multistage-Active Starting Points for Next-Generation Antimalarials” (ACS Infect Dis, 2020).

The nature of the data set: Toxicity liver stage against HepG2, at 10uM. Format: cell-based. Also on record: test concentration 10 uM, cell line HepG2-A16-CD81EGFP. Conditions: human, HepG2-A16-CD81EGFP cells; read-out: INHIBITION
The method, boiled down: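 Uninfected HepG2-A16-CD81EGFP cells, 3 × 10^3 per well, 1536-well, plated on prespotted compound at 10 μM final, parasite-free screening media added to match infected plates; puromycin 10 μM positive, DMSO 0.5% negative; run in parallel with 48 h PbLuc assay at 37 °C, 5% CO2; viability by CellTiter-Glo luminescence, normalized to controls.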
For the compound `Cc1nn(CC(O)CN2CCc3ccccc3C2)c(=O)c(C#N)c1C` (stereo unspecified), the cytotoxicity at 10 µM was found to be 8.27%.
With `CC1(C)CNC(=O)CN(C(=O)Cc2ccccc2)C1`, the cytotoxicity at 10 µM was -6.92%.
As to `O=C(Cc1cnc(-n2cccc2)s1)NCCCO`, the cytotoxicity at 10 µM was -3.14%.
For the compound `Cc1n[nH]c2nc(-c3cccc(Cl)c3)cc(C(=O)O)c12`, the cytotoxicity at 10 µM was -1.05%.
As to `O=c1ccc(-n2ccnc2)nn1CCNS(=O)(=O)c1ccc(F)c(Cl)c1`, the cytotoxicity at 10 µM is -4.39%.
Then `CNC(=O)c1nnn(-c2ccccc2F)c1-c1ccccn1`, with -4.21%.
Regarding `O=c1ccc2c(n1Cc1cccnc1)CCC(NCc1cccnc1)C2` (stereo unspecified), the cytotoxicity at 10 µM is 19.2%.
Consider `CN(C)C(=O)N1CC2(CCOCC2)c2cc(NS(=O)(=O)C3CC3)ccc21`, for which the cytotoxicity at 10 µM is -7.15%.
On to `COCCN1CCc2ncc(CN(C)C)n2CC1`, for which the cytotoxicity at 10 µM is -0.0807%.
With `CNC(=O)[C@@H]1COC[C@H]2CN(C(=O)c3ccc(OC)cc3)C[C@H]21`, the cytotoxicity at 10 µM came to 9.48%.
Turning to `O=c1cc2c(nn1CN1CCOCC1)CCC2`, the cytotoxicity at 10 µM is 1.31%.
For `Cn1cnc2c1C(COCC1CC1)CN(Cc1ccsc1)C2` (stereo unspecified), the cytotoxicity at 10 µM is -5.07%.
In the case of `Cc1ccc(NC(=O)c2cccc(OCc3nnnn3C)c2)nc1`, the cytotoxicity at 10 µM amounted to 4.4%.
With `CC1(C(N)=O)CN(CC2CCC2)CCO1` (stereo unspecified) the figure was 2.04%; with `CNC(=O)c1cc(C)nc(C2(C)CCCN2c2cc(C)ncn2)n1` (stereo unspecified), 2.15%.
In the case of `COc1ccccc1CNC(=O)c1ccccc1-n1cnc(CN)c1`, the cytotoxicity at 10 µM was -10.6%.
As to `CC(O)c1cn(Cc2ccccc2)nn1` (stereo unspecified), the cytotoxicity at 10 µM is 7.62%.
With `CCc1cc2c(N3CCCC(c4ccn[nH]4)C3)ncnc2s1` (stereo unspecified) the figure was 15.7%; with `Cc1cccn2cc(CN3CCC(N4CCN(C)C4=O)CC3)nc12`, 7.31%; with `Cc1cccc(NC(=O)CNC(=O)c2ccccc2F)c1`, -1.24%.
Take `N#CCCN(CC1CCOC1)Cn1ccc(-c2ccsc2)n1` (stereo unspecified): the cytotoxicity at 10 µM was -2.68%.
Take `Cc1csc(C(C)(C)NCCNS(C)(=O)=O)n1`: the cytotoxicity at 10 µM came out at 4.61%.
In the case of `O=C(NCC1CCS(=O)(=O)C1)c1ccco1` (stereo unspecified), the cytotoxicity at 10 µM is -7%.
Turning to `COc1ccc2cc(C(=O)NCCc3nc(C)no3)[nH]c2c1`, the cytotoxicity at 10 µM was determined as 9.63%.
As for `CN1CCN(CC(NCc2ccc(F)cc2)c2ccccc2)CC1` (stereo unspecified), the cytotoxicity at 10 µM was -15.7%.
With `Cc1nc(CN2CCN(C(=O)Cc3cccc(Cl)c3)CC2)no1` the figure was -4.76%; with `CCC(CC)c1cc(CNC(=O)N2CCCC(c3ncc[nH]3)C2)on1` (stereo unspecified), -2.02%; with `CC(C)C(O)C(C)(C)CNC(=O)NCc1ccc(-n2cncn2)cc1` (stereo unspecified), -8.14%.
On to `CCN(C(=O)COc1nc(C(C)(C)C)no1)C1CC1`, for which the cytotoxicity at 10 µM was 3.2%.
Consider `O=C(c1csc(-c2ncccn2)n1)N1CCN2CCCCC2C1` (stereo unspecified), for which the cytotoxicity at 10 µM amounted to 4.55%.
With `COc1ccc2cccc(CC(=O)NCc3n[nH]c(=O)[nH]3)c2c1`, the cytotoxicity at 10 µM is -3.22%.
`O=C(NCCCO)Nc1cccc(C[S+]([O-])Cc2ccccc2)c1` (stereo unspecified): the cytotoxicity at 10 µM is -1.06%.
On to `O=C(Nc1cc(Cl)ccc1Cl)NC1CCN(C2CCOC2)CC1` (stereo unspecified), for which the cytotoxicity at 10 µM came out at 6.8%.
Then `CSC(C)C(=O)N1CCN(CCO)CC1` (stereo unspecified), with -6.69%.
`COCCCOC1CN(C(=O)c2[nH]nc3c2CCCC3)C1`: the cytotoxicity at 10 µM was 8.11%.
Take `CC(Cn1ccnc1)NS(=O)(=O)Cc1ccc(F)cc1` (stereo unspecified): the cytotoxicity at 10 µM was 5.36%.
Turning to `COc1ccccc1OCC(=O)Nc1ncccc1Cl`, the cytotoxicity at 10 µM is -3.61%.
With `Cn1nc2c(cc1=O)CN(CCc1nc3ccccc3c(=O)[nH]1)CC2` the figure was -10.9%.
For the compound `O=C(CCN1CCC(C(=O)c2cc(F)ccc2F)CC1)NC1CC1`, the cytotoxicity at 10 µM is -7.74%.
For `Cc1nnc2n1CCN(C(=O)c1cn(-c3ccccc3Cl)nn1)C2`, the cytotoxicity at 10 µM is -4.55%.
Consider `O=C(c1ccncc1)N1CCc2c(COCC3CC3)cncc2C1`, for which the cytotoxicity at 10 µM was -78.7%.
On to `Cn1cc(-c2cnc(N3CCOCC3)nc2)cc1C(=O)NC1CC1`, for which the cytotoxicity at 10 µM is -80.4%.
Turning to `CCCc1nccn1-c1cccc(CN2CCCC2)c1`, the cytotoxicity at 10 µM is -4.87%.
For the compound `CC(C)N1CC(C(=O)N2CCN(CCn3cccc3)CC2)CC1=O` (stereo unspecified), the cytotoxicity at 10 µM is -4.97%.
On to `CCc1nc(N2CCCC(CO)(CCOC)C2)ncc1C` (stereo unspecified), for which the cytotoxicity at 10 µM was 4.93%.
Consider `O=C(CCc1cc2n(n1)CCN(CCCn1cccc1)C2)N1CCCC1`, for which the cytotoxicity at 10 µM was -15.4%.
With `O=C(CCc1cc(Cl)no1)N1CCN(CCn2cncn2)CC1` the figure was -1.84%; with `CCN1CCN(C[C@@H]2CN(c3ncccc3F)C[C@@H]2CO)CC1`, -6.45%; with `Cc1nc2c(c(=O)[nH]1)CN(C(=O)CC[C@@H]1CCCN3CCCC[C@H]13)C2`, 17%.
As to `CCN1CCC(CNC(=O)C(c2ccc(F)cc2)N(C)C)(N(C)C)CC1` (stereo unspecified), the cytotoxicity at 10 µM was -0.288%.
For the compound `CCNC(=O)[C@@H]1C[C@H](N)CN1C(=O)Cc1cc(C)ccc1C`, the cytotoxicity at 10 µM was determined as 2.43%.
For the compound `Fc1ccc(Cn2ncc3c2CN(c2ncccn2)C3)cc1`, the cytotoxicity at 10 µM amounted to 1.5%.
As for `COCC(NC1CCN(CC(C)C)CC1)c1ccnn1C` (stereo unspecified), the cytotoxicity at 10 µM was determined as 4.22%.
Regarding `Cc1ccc(C(C(=O)O)N2CCCN(Cc3ccccn3)CC2)c(F)c1` (stereo unspecified), the cytotoxicity at 10 µM is -1.62%.
As for `CCc1c(C)sc(NC(=O)CN2CCOCC2)c1C(=O)OC`, the cytotoxicity at 10 µM worked out at 19.3%.
With `CN1CCN(Cc2nc3ccccc3[nH]2)[C@H]2CS(=O)(=O)C[C@H]21`, the cytotoxicity at 10 µM came to 20.5%.
In the case of `O=C1OC2(CCN(C3CCCOC3)CC2)CN1CCc1ccccc1` (stereo unspecified), the cytotoxicity at 10 µM is -17.5%.
Take `Cc1ccc(C#N)c(N2CCC(c3nccn3CCN(C)C)CC2)n1`: the cytotoxicity at 10 µM is -5.47%.
Then `COCc1nc(C(=O)NS(=O)(=O)c2ccc(F)cc2F)cs1`, with -8.51%; and `CCn1ccnc1CN1CCCN(C(=O)c2csc(C)n2)CC1`, with -2.84%; and `CCOCC(O)CN1CCN(C(=O)c2cc(F)ccc2C)CC1` (stereo unspecified), with -6.69%.
With `CC(=O)NCc1ccc(C(=O)N2CCCC2c2cnn(C)c2)o1` (stereo unspecified) the figure was -8.67%; with `COc1cccc(CNC(=O)N2CCN(Cc3cc(C)on3)CC2)c1`, -1.58%.
For `CCc1noc(C(C)N2CCC(C(=O)Nc3cnn(CC)c3)CC2)n1` (stereo unspecified), the cytotoxicity at 10 µM came out at 2.21%.
For `CC1CCN(CC(=O)NC2CCN(C(C)c3ccccc3)CC2)CC1` (stereo unspecified), the cytotoxicity at 10 µM was -6.36%.
For the compound `Cc1cc(C[C@@H]2CCC[C@H]2NCc2cc(F)ccc2F)on1`, the cytotoxicity at 10 µM was -5.72%.
Turning to `c1ccc(CN2CC[C@@H]3O[C@@H](COCCN4CCCC4)CC[C@@H]32)nc1`, the cytotoxicity at 10 µM is -80.6%.
Take `CC(=O)N1[C@H](Cn2cncn2)C[C@@H]2CN(CC3CC3)CC[C@@H]21`: the cytotoxicity at 10 µM is -3.64%.
Turning to `COCCN1CC[C@]2(CN(Cc3ccccn3)C[C@H]2C)C1=O`, the cytotoxicity at 10 µM was 8.86%.
On to `CCCC(=O)N1CC[C@@H]2[C@H](CC1)N(Cc1cccnc1)CCS2(=O)=O`, for which the cytotoxicity at 10 µM was -8.63%.
Take `O=C([C@H]1COC[C@H]2CN(C3CCOCC3)C[C@H]21)N1CCCO1`: the cytotoxicity at 10 µM was -4.68%.
